Reference: ChEMBL document CHEMBL5236592, “Induction of Ferroptosis in Glioblastoma and Ovarian Cancers by a New Pyrrole Tubulin Assembly Inhibitor” (J Med Chem, 2022)
Activity calls are given as the source filed them.

Experiments:
Assay type in all cases: functional, organism-based
Details in all cases: time 40.0 day
SK-OV-3 [1] = test: Induction of ferroptosis-mediated antitumor activity against human SK-OV-3 cells xenografted in BALB/C nu/nu mouse assessed as increase in lactic acid level in tumor at 25 mg/kg, ip administered every 2 days for 40 days by biochemical analysis
Procedure, shortened: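 U-87 MG or SKOV-3 sc xenografts (1 × 10^8 cells/mL) in female BALB/c nu/nu mice, 4 per group. Given 25 mg/kg ip in 100 μL every 2 days, or saline. Tumors harvested on day 40 and assayed for LPO, MDA, lactic acid, total glutathione (GSH + GSSG), ATP and Fe2+.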

Mus musculus [2] = test: Upregulation of Acsf2 mRNA expression in tumor of BALB/C nu/nu mouse xenografted with human U-87 MG cells at 25 mg/kg, ip administered every 2 days for 40 days by qPCR analysis
Procedure, shortened: (§1)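 Female BALB/c nu/nu mice bearing sc U-87 MG or SKOV-3 xenografts were dosed ip at 25 mg/kg (100 μL) every 2 days, or given saline, and tumors were taken at day 40. RNA was extracted from about 20 mg of tissue. qPCR ran 40 cycles (95 °C 15 min; 94 °C 20 s; 60 °C 34 s) on a 69-gene panel. Fold change was by 2^–ΔΔCt, with ≥1.5 counted as increased.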

Mus musculus [3] = test: Upregulation of Gclc mRNA expression in tumor of BALB/C nu/nu mouse xenografted with human U-87 MG cells at 25 mg/kg, ip administered every 2 days for 40 days by qPCR analysis; procedure, shortened: as §1
Mus musculus [4] = test: Upregulation of Fancd2 mRNA expression in tumor of BALB/C nu/nu mouse xenografted with human U-87 MG cells at 25 mg/kg, ip administered every 2 days for 40 days by qPCR analysis; procedure, shortened: as §1
Mus musculus [5] = test: Upregulation of TFRC mRNA expression in tumor of BALB/C nu/nu mouse xenografted with human U-87 MG cells at 25 mg/kg, ip administered every 2 days for 40 days by qPCR analysis
Procedure, shortened: (§2)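 Female BALB/c nu/nu mice, 10 weeks old, 4 per group. Inoculated s.c. with 1 × 10^8 cells/mL of log-phase U-87 MG or SKOV-3 cells. Dosed i.p. with 100 μL at 25 mg/kg every 2 days; controls got 100 μL saline. Tumors harvested on day 40. RNA extracted from about 20 mg of tissue. qPCR panel of 69 genes, 40 cycles (94 °C 20 s, 60 °C 34 s). Analysed by 2–ΔΔCt; fold ≥1.5 taken as increased.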

Mus musculus [6] = test: Upregulation of Clsd1 mRNA expression in tumor of BALB/C nu/nu mouse xenografted with human U-87 MG cells at 25 mg/kg, ip administered every 2 days for 40 days by qPCR analysis; procedure, shortened: as §1
Mus musculus [7] = test: Upregulation of Cars mRNA expression in tumor of BALB/C nu/nu mouse xenografted with human U-87 MG cells at 25 mg/kg, ip administered every 2 days for 40 days by qPCR analysis; procedure, shortened: as §1
Mus musculus [8] = test: Upregulation of Gss mRNA expression in tumor of BALB/C nu/nu mouse xenografted with human SK-OV-3 cells at 25 mg/kg, ip administered every 2 days for 40 days by qPCR analysis; procedure, shortened: as §2
Mus musculus [9] = test: Upregulation of FTH1 mRNA expression in tumor of BALB/C nu/nu mouse xenografted with human SK-OV-3 cells at 25 mg/kg, ip administered every 2 days for 40 days by qPCR analysis; procedure, shortened: as §1
Mus musculus [10] = test: Upregulation of Akr1c1 mRNA expression in tumor of BALB/C nu/nu mouse xenografted with human SK-OV-3 cells at 25 mg/kg, ip administered every 2 days for 40 days by qPCR analysis; procedure, shortened: as §1
Mus musculus [11] = test: Upregulation of Chac1 mRNA expression in tumor of BALB/C nu/nu mouse xenografted with human SK-OV-3 cells at 25 mg/kg, ip administered every 2 days for 40 days by qPCR analysis; procedure, shortened: as §1
Mus musculus [12] = test: Upregulation of […] mRNA expression in tumor of BALB/C nu/nu mouse xenografted with human SK-OV-3 cells at 25 mg/kg, ip administered every 2 days for 40 days by qPCR analysis; procedure, shortened: as §2
Mus musculus [13] = test: Upregulation of Ttc35 mRNA expression in tumor of BALB/C nu/nu mouse xenografted with human SK-OV-3 cells at 25 mg/kg, ip administered every 2 days for 40 days by qPCR analysis; procedure, shortened: as §2
U-87MG ATCC [14] = test: Antitumor activity against human U-87 MG cells xenografted in BALB/C nu/nu mouse assessed as reduction in CD31 expression in tumor at 25 mg/kg, ip administered every 2 days for 40 days by immunofluoresence staining based assay
Procedure, shortened: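 Female BALB/c nu/nu mice, 10 weeks old, 4 per group. Received subcutaneous U-87 MG or SKOV-3 cells (1 × 10^8 cells/mL, harvested in log phase). Dosed ip with 100 μL at 25 mg/kg every 2 days; controls got 100 μL saline on the same schedule. Sacrificed at 40 days; tumors weighed, volume = ab²/2. Tumor sections (6 μm, paraffin) stained by immunofluorescence for Ki67 or CD31 with Alexa Fluor 488 secondary.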

SK-OV-3 [15] = test: Induction of ferroptosis-mediated antitumor activity against human SK-OV-3 cells xenografted in BALB/C nu/nu mouse assessed as reduction in FTH1 protein expression in tumor at 25 mg/kg, ip administered every 2 days for 40 days by immunofluoresence staining based assay
Procedure, shortened: (§3)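 Xenografts of U-87 MG or SKOV-3 (1 × 10^8 cells/mL, sc) in female BALB/c nu/nu mice, 4 per group. Treated ip at 25 mg/kg in 100 μL every 2 days versus saline, tumors collected at day 40. Paraffin sections (6 μm) were blocked at 37 °C for 30 min, then incubated with rabbit anti-GPX4 or anti-FTH1 and then Alexa Fluor 488 anti-rabbit, each for 45 min at 37 °C.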

U-87MG ATCC [16] = test: Induction of ferroptosis-mediated antitumor activity against human U-87 MG cells xenografted in BALB/C nu/nu mouse assessed as reduction in GPX4 protein expression in tumor at 25 mg/kg, ip administered every 2 days for 40 days by immunofluoresence staining based assay; procedure, shortened: as §3

Measured: Activity

COc1cc(C(=O)c2cn(-c3ncccn3)cc2-c2ccco2)cc(OC)c1OC
active: SK-OV-3 [1] | Mus musculus [2] | Mus musculus [3] | Mus musculus [4] | Mus musculus [5] | Mus musculus [6] | Mus musculus [7] | Mus musculus [8] | Mus musculus [9] | Mus musculus [10] | Mus musculus [11] | Mus musculus [12] | Mus musculus [13] | U-87MG ATCC [14] | SK-OV-3 [15] | U-87MG ATCC [16]
